The text below walks through data of ChEMBL document CHEMBL1146654, “3-(7-Azaindolyl)-4-arylmaleimides as potent, selective inhibitors of glycogen synthase kinase-3” (Bioorg Med Chem Lett, 2004).

Assay [1] has as its target T1, Protein kinase C beta type (Homo sapiens, UniProt P05771). The assay can be described thus: Inhibitory concentration against human protein kinase C-betaII using histone as substrate.
Target sequence in this assay (P05771 whole entry): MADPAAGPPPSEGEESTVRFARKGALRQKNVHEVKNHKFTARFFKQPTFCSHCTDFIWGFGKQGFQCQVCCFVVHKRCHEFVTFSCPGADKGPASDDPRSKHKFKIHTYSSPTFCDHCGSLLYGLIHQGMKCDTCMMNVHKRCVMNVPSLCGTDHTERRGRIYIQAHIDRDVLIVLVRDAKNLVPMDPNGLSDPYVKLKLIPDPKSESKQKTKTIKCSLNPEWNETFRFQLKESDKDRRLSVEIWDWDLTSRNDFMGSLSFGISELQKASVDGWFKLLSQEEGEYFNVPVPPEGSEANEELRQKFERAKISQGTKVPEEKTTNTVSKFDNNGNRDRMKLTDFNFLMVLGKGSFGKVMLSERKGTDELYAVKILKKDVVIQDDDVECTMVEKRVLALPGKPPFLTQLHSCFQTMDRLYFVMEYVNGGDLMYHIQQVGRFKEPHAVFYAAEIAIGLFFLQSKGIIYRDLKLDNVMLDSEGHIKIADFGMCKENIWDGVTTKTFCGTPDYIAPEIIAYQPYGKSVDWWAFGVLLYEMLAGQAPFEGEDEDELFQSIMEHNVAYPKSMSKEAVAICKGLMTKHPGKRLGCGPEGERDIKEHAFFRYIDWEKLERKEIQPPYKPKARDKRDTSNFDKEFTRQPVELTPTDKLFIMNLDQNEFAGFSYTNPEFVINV
The target in assay [2] is T2, Protein kinase C gamma type (Homo sapiens, UniProt P05129). The assay can be described thus: Inhibitory activity of 10 uM compound against protein kinase C-gamma using histone as substrate.
Assay [3] concerns the target T3, Protein kinase C alpha type (Homo sapiens, UniProt P17252). Nature of the assay: Inhibitory activity of 10 uM compound against protein kinase C-alpha using histone as substrate.
Assay [4] addresses T1, Protein kinase C beta type. Nature of the assay: Inhibition of protein kinase C-betaII at 10 uM.
Target sequence in this assay (P05771 2-671 limits assumed): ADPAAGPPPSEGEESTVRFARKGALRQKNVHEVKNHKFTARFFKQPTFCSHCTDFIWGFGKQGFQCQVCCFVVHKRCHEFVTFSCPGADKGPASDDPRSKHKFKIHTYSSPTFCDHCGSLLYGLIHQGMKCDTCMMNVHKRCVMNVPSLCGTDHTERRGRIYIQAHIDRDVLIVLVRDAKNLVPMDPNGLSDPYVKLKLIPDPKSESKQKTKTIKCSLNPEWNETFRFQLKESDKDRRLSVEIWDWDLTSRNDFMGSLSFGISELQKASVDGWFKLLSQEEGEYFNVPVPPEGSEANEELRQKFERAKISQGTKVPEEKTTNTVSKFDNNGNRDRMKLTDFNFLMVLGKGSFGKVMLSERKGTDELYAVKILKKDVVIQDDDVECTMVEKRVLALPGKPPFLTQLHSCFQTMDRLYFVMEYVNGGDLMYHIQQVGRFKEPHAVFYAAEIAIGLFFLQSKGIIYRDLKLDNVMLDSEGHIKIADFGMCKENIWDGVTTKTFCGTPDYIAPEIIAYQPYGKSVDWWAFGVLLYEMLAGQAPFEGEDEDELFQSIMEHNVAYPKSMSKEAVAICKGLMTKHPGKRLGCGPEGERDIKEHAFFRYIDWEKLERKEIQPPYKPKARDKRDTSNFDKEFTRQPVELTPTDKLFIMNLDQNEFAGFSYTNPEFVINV
The target in assay [5] is T3, Protein kinase C alpha type. Nature of the assay: Inhibitory concentration against protein kinase C-alpha using histone as substrate.
Assay [6] concerns the target T2, Protein kinase C gamma type. Nature of the assay: Inhibition of protein kinase C-gamma.
Assay [7] concerns the target Glycogen synthase kinase-3 beta (Homo sapiens, UniProt P49841). Nature of the assay: Effective concentration of compound against glycogen synthase kinase-3 in HEK293 cells. The format is functional, cell-based. The gist of the method: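 HEK293 cells exposed to compound; glycogen synthase activity then measured in cell extracts as ¹⁴C-UDP glucose incorporation into glycogen. EC₅₀ averaged from triplicate determinations.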

Glycogen synthase kinase-3 beta, sequence (P49841 whole entry): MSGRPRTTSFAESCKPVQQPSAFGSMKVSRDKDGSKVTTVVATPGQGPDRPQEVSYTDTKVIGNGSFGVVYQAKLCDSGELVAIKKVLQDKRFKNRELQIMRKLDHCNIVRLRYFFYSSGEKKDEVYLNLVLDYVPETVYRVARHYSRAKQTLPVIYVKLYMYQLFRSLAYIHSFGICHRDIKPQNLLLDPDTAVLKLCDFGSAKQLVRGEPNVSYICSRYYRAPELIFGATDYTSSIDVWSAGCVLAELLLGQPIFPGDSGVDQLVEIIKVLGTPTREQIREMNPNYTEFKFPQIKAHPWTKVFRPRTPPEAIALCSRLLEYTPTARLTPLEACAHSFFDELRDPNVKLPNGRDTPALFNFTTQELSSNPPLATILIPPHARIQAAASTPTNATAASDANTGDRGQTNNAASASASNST

As usually defined, the IC50 is the concentration at which inhibition is half-maximal. Broadly, the inhibition is the percentage by which the read-out fell short of the control. A lower inhibition goes with a weak effect. Regarding `O=C1NC(=O)C(c2cn(CCCO)c3ncccc23)=C1c1ccccc1C(F)(F)F`, the IC50 in assay [1] was 1.85 µM. Further, the inhibition in assay [2] and in assay [3] was 50% each time.
`O=C1NC(=O)C(c2cn(CCCO)c3ncccc23)=C1c1cccs1`: the inhibition in assay [4], in assay [2] and in assay [3] was < 50% each time.
For `CN(C)CCCn1cc(C2=C(c3cccc4ccccc34)C(=O)NC2=O)c2cccnc21`, the results for the IC50 in assay [5], in assay [6] and in assay [1] were 1.4 µM, 2.8 µM and 0.24 µM, respectively.
In the case of `O=C1NC(=O)C(c2cn(CCCO)c3ncccc23)=C1c1ccccc1Cl`, the IC50 stood at 4.4 µM in assay [5], 5.5 µM in assay [6] and 0.73 µM in assay [1].
Consider `COc1ccccc1C1=C(c2cn(CCCN)c3ncccc23)C(=O)NC1=O`, for which, in assay [1], the IC50 came to 1.1 µM. In addition, the values for the inhibition in assay [2] and in assay [3] were < 50% and 50%, respectively.
`COc1ccccc1C1=C(c2cn(CCCNC=O)c3ncccc23)C(=O)NC1=O`: the IC50 in assay [6] is 8.7 µM; in assay [1], 2.73 µM. Also, the inhibition in assay [3] was < 50%.
On to `O=C1NC(=O)C(c2cn(CCCO)c3ncccc23)=C1c1cccc2ccccc12`, for which the results for the IC50 in assay [5] and in assay [1] were 3.6 µM and 0.27 µM, respectively. The inhibition in assay [2] came out at 50%.
With `CCn1cc(C2=C(c3cn(CCCO)c4ncccc34)C(=O)NC2=O)c2cccnc21`, in assay [1], half-maximal inhibition (IC50) was put at 1.07 µM. Also, the inhibition in assay [2] and in assay [3] was < 50% throughout.
As for `COc1ccccc1C1=C(c2cn(CCCNS(C)(=O)=O)c3ncccc23)C(=O)NC1=O`, the IC50 in assay [5] amounted to 4.7 µM; in assay [6], 8.6 µM; in assay [1] it was 1.88 µM.
On the same counts, the results for `CN(C)CCCn1cc(C2=C(c3ccccc3Cl)C(=O)NC2=O)c2cccnc21` are 4 µM, 3.6 µM and 1.16 µM.
As a reminder, the EC50 is the concentration that produces a half-maximal response. A high value points to a need for much substance. Regarding `[Cl-].[Li+]` [CHLOROLITHIUM], in assay [7], the EC50 was > 3000 µM.
The compound `COc1ccccc1C1=C(c2cn(CCCO)c3ncccc23)C(=O)NC1=O` yielded an IC50 in assay [1] of 1.44 µM. In addition, the inhibition was < 50% in assay [2] and 50% in assay [3].
Take `O=C1NC(=O)C(c2cn(CCCO)c3ncccc23)=C1c1ccccn1`: the inhibition in assay [4], in assay [2] and in assay [3] was < 50% in each case.
Regarding `COc1ccccc1C1=C(c2cn(CCCNS(N)(=O)=O)c3ncccc23)C(=O)NC1=O`, the values for the IC50 in assay [6] and in assay [1] were 6 µM and 0.89 µM, respectively. Further, the inhibition in assay [3] is < 50%.
As for `O=C1NC(=O)C(c2cn(CCCO)c3ncccc23)=C1c1ccc(F)cc1Cl`, the results for the IC50 in assay [5] and in assay [1] were 4.5 µM and 2.38 µM, respectively. Moreover, the inhibition in assay [2] was < 50%.
